Test results: ChEMBL document CHEMBL4513216, “Probing the Open Global Health Chemical Diversity Library for Multistage-Active Starting Points for Next-Generation Antimalarials” (ACS Infect Dis, 2020)

Experiment: Toxicity liver stage against HepG2, at 10uM
Assay type: cell-based
Parameters: test concentration 10 uM, cell line HepG2-A16-CD81EGFP
Conditions: human, HepG2-A16-CD81EGFP cells; read-out: INHIBITION
Outline: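 Uninfected HepG2-A16-CD81EGFP cells, 3 × 10^3 per well, 1536-well, plated on prespotted compound at 10 μM final, parasite-free screening media added to match infected plates; puromycin 10 μM positive, DMSO 0.5% negative; run in parallel with 48 h PbLuc assay at 37 °C, 5% CO2; viability by CellTiter-Glo luminescence, normalized to controls.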

Question: For `COc1cccc2c1OCC(C(=O)N1CCN(S(C)(=O)=O)CC1)C2` (configuration not stated), which cytotoxicity at 10 µM is on record?
Answer: -7.23%

Question: With `Cc1ccc(-c2nc(CN3CCn4c(nnc4C4CC4)C3)no2)cc1` as the compound, how does the cytotoxicity at 10 µM read?
Answer: -1.99%

Question: With `CC(C)NC(=O)N1CCC2(CC1)C(=O)NCCN2Cc1ccccc1` as the compound, how does the cytotoxicity at 10 µM read?
Answer: 1.29%

Question: With `COc1ccc(CNC(=O)CCN2C[C@@H](C)[C@](O)(C3CC3)C2)cc1` as the compound, how does the cytotoxicity at 10 µM read?
Answer: -12.5%

Question: Which cytotoxicity at 10 µM does the source give for `O=C(c1cnccn1)N1CCN(CC2CC2)c2ncccc2C1` here?
Answer: -3.99%

Question: With `CN(C)c1nc2sc(C(=O)N3CCNC(=O)CC3)cc2s1` as the compound, how does the cytotoxicity at 10 µM read?
Answer: -10.1%

Question: With `CCN(CC)c1nc(C)cc(C(=O)Nc2cccc(C(N)=O)c2)n1` as the compound, how does the cytotoxicity at 10 µM read?
Answer: 14.9%

Question: For `Cn1ccnc1C1CCN(CCN2CCOCC2)CC1`, which cytotoxicity at 10 µM is on record?
Answer: 4.69%

Question: Which cytotoxicity at 10 µM does the source give for `Cn1ncc2c(=O)[nH]c(CN3CCc4ccccc4C3)nc21` here?
Answer: -2.72%

Question: Which cytotoxicity at 10 µM does the source give for `Cc1noc(NC(=O)c2ccccc2)n1` here?
Answer: -0.269%

Question: With `Cc1cccc(CNC2CCCc3c2cnn3C)c1` (configuration not stated) as the compound, how does the cytotoxicity at 10 µM read?
Answer: -8.77%

Question: Which cytotoxicity at 10 µM does the source give for `CCOC1CCN(C(=O)c2ccc(-n3ncc(C#N)c3N)cc2)CC1` here?
Answer: -1.1%

Question: Which cytotoxicity at 10 µM does the source give for `CN(C)C(=O)c1c[nH]nc1C1CCN(S(=O)(=O)c2cccc(Cl)c2)CC1` here?
Answer: 1.22%

Question: For `CS(=O)(=O)NCc1cccc(COC2CCCCC2)c1`, which cytotoxicity at 10 µM is on record?
Answer: 3.12%

Question: With `CC(C)N(C)C(=O)c1ccc(CNc2ncc(C#N)cc2Cl)cc1` as the compound, how does the cytotoxicity at 10 µM read?
Answer: 15.9%

Question: Which cytotoxicity at 10 µM does the source give for `CN(Cc1ccc2c(c1)OCO2)C(=O)NCCc1cnn(C)c1` here?
Answer: -2.69%

Question: Which cytotoxicity at 10 µM does the source give for `Nc1nc(N2CCCCCC2)ncc1C(=O)NCc1ccc(F)c(Cl)c1` here?
Answer: -0.585%

Question: With `CCC(C(=O)NCC1CCN(c2cnn(C)c(=O)c2)CC1)n1cccn1` (configuration not stated) as the compound, how does the cytotoxicity at 10 µM read?
Answer: 6.01%

Question: For `CCc1ncc2c(n1)CN(Cc1nnc(C(C)C)o1)CC2`, which cytotoxicity at 10 µM is on record?
Answer: -4.54%

Question: With `Cc1cccc(OCC(=O)N(C)C2CCN(CC3CCOC3)CC2)c1` (configuration not stated) as the compound, how does the cytotoxicity at 10 µM read?
Answer: -6.22%

Question: With `CCOCC1CN(Cc2ccsc2)Cc2cnn(C)c21` (configuration not stated) as the compound, how does the cytotoxicity at 10 µM read?
Answer: 7.72%

Question: Which cytotoxicity at 10 µM does the source give for `COCC(=O)N1CCc2[nH]nc(-c3ccc4c(c3)OCO4)c2C1` here?
Answer: -137%

Question: For `CC(C)Cn1cc(NC(=O)N2CCCC2)cn1`, which cytotoxicity at 10 µM is on record?
Answer: -5.28%

Question: For `Cc1cnc(CN2CCOC(Cn3nc(C)nc3C)C2)cn1` (configuration not stated), which cytotoxicity at 10 µM is on record?
Answer: 1.46%

Question: Which cytotoxicity at 10 µM does the source give for `COc1cc2c(cc1CN1C[C@@H](CN3CCOCC3)[C@@H](CO)C1)CCC2` here?
Answer: -2.37%

Question: Which cytotoxicity at 10 µM does the source give for `O=C1CN(C(=O)CNC(CC(F)(F)F)c2ccc(F)cc2)CCN1` (configuration not stated) here?
Answer: 10.4%

Question: With `Cc1ccc(-c2nnc(CCC(=O)N3CCCC3c3ccc[nH]3)o2)cc1` (configuration not stated) as the compound, how does the cytotoxicity at 10 µM read?
Answer: -1.31%

Question: For `CN1C(=O)CC(C(=O)O)C12CCN(c1ccc3ccccc3n1)CC2` (configuration not stated), which cytotoxicity at 10 µM is on record?
Answer: 1.21%

Question: For `CCC[C@@H]1CN(C(=O)c2conc2-c2ccccc2)C[C@H]1N(C)C`, which cytotoxicity at 10 µM is on record?
Answer: 2.29%

Question: For `Cn1ccnc1C1CCN(CCC2CCOC2)CC1` (configuration not stated), which cytotoxicity at 10 µM is on record?
Answer: -4.06%

Question: For `COCCOCCC(=O)N1CCC(c2ccccc2C)C1` (configuration not stated), which cytotoxicity at 10 µM is on record?
Answer: -9.46%

Question: With `Cn1ccnc1CCNC(=O)NCCC1CCCCO1` (configuration not stated) as the compound, how does the cytotoxicity at 10 µM read?
Answer: -1.94%

Question: For `CN(C)CC(=O)N1CCC2(CCc3ccc(-c4ccncc4)cc32)CC1`, which cytotoxicity at 10 µM is on record?
Answer: 6.34%

Question: For `Cc1c(Br)cnn1CC(=O)Nc1ccon1`, which cytotoxicity at 10 µM is on record?
Answer: 10.8%

Question: With `Cc1ccc(-c2noc([C@@H]3C[C@H](NC(=O)NC(C)C)CN3C)n2)cc1` as the compound, how does the cytotoxicity at 10 µM read?
Answer: 3.31%

Question: With `COc1ccc(CNCC(C)Oc2ccccn2)cc1Br` (configuration not stated) as the compound, how does the cytotoxicity at 10 µM read?
Answer: -10.2%

Question: Which cytotoxicity at 10 µM does the source give for `Cc1nc(CN(C)Cc2nc(-c3ccncc3)no2)co1` here?
Answer: -0.187%

Question: Which cytotoxicity at 10 µM does the source give for `CC(NC(=O)CN1CCCC1=O)c1ccc(Cl)s1` (configuration not stated) here?
Answer: -6.45%

Question: With `CCS(=O)(=O)N1C[C@@H]2CN(Cc3cnn(C)c3)CCO[C@@H]2C1` as the compound, how does the cytotoxicity at 10 µM read?
Answer: -0.646%

Question: For `Cc1ncnc2c1CCN(C(=O)c1ccnnc1)CC2`, which cytotoxicity at 10 µM is on record?
Answer: 9.9%

Question: Which cytotoxicity at 10 µM does the source give for `CC(NS(C)(=O)=O)C(=O)N(C)Cc1csc(-c2ccccc2)n1` (configuration not stated) here?
Answer: 2.5%

Question: With `O=c1cc(CN2CC[C@@]3(O)CCCC[C@H]3C2)c2cccc3c2n1CCC3` as the compound, how does the cytotoxicity at 10 µM read?
Answer: -0.948%

Question: With `CN1CCN(C(=O)Cn2nc(C(F)(F)F)c(Br)c2C2CC2)CC1` as the compound, how does the cytotoxicity at 10 µM read?
Answer: -8.5%

Question: Which cytotoxicity at 10 µM does the source give for `O=C(O)C(c1ccc(O)cc1)N1CCC(N2CCSCC2)CC1` (configuration not stated) here?
Answer: 0.646%

Question: Which cytotoxicity at 10 µM does the source give for `CCOc1ccc(OCCN2CCC(N3CCNC3=O)CC2)cc1` here?
Answer: 41.3%

Question: For `Cc1cnc(C(=O)N2CCCC(Cn3cc(CC(C)C)nn3)C2)cn1` (configuration not stated), which cytotoxicity at 10 µM is on record?
Answer: 1.33%

Question: With `CCc1n[nH]c(C2CN(C(=O)CCc3cccs3)CCO2)n1` (configuration not stated) as the compound, how does the cytotoxicity at 10 µM read?
Answer: 5.73%

Question: For `O=C1NCCCc2[nH]c(Cc3ccc(F)cc3)nc21`, which cytotoxicity at 10 µM is on record?
Answer: -20.9%

Question: With `COc1cccc(-c2n[nH]cc2CNC2CCCN(C)C2)c1` (configuration not stated) as the compound, how does the cytotoxicity at 10 µM read?
Answer: -8.86%

Question: For `CC(C)Nc1cc(N2CCC(n3cc(C4CC4)nn3)CC2)ncn1`, which cytotoxicity at 10 µM is on record?
Answer: 7.88%

Question: For `CC(=O)Nc1nc(C(=O)N2CCCC(n3ccnc3)C2)cs1` (configuration not stated), which cytotoxicity at 10 µM is on record?
Answer: -3.44%

Question: Which cytotoxicity at 10 µM does the source give for `CN(Cc1nc2ccccc2n1C)C(=O)CCc1cscn1` here?
Answer: -159%

Question: With `CCNc1nc(-c2cccnc2)c(-c2ccnc(N3CCCC3)n2)s1` as the compound, how does the cytotoxicity at 10 µM read?
Answer: -5.14%

Question: Which cytotoxicity at 10 µM does the source give for `Cc1ccc(N(C)CC(O)COCc2ccccc2)c(C)c1` (configuration not stated) here?
Answer: 3.67%

Question: For `CC(=O)N1CCC(c2nccnc2CNC(=O)c2cc[nH]n2)CC1`, which cytotoxicity at 10 µM is on record?
Answer: -6.27%

Question: Which cytotoxicity at 10 µM does the source give for `CCOC(=O)CNC(=O)N1CCOC(CCc2ccccc2)C1` (configuration not stated) here?
Answer: -4.41%

Question: With `COCc1ncc(CN2CCC(Oc3ccccc3OC)CC2)cn1` as the compound, how does the cytotoxicity at 10 µM read?
Answer: -1.77%

Question: With `CCn1cc(CN(C)S(=O)(=O)c2ccccc2)cn1` as the compound, how does the cytotoxicity at 10 µM read?
Answer: 11.9%

Question: With `COCC(c1cccc(C(F)(F)F)c1)N(C)C(=O)c1cc(C)no1` (configuration not stated) as the compound, how does the cytotoxicity at 10 µM read?
Answer: 0.0161%

Question: Which cytotoxicity at 10 µM does the source give for `COCCO[C@H]1CCN(c2cc(OC)ncn2)[C@H]1Cc1cnn(C)c1` here?
Answer: -133%

Question: With `c1cncc(N2CC[C@@H]3CN(CC4CC4)C[C@@H]3C2)c1` as the compound, how does the cytotoxicity at 10 µM read?
Answer: -4.74%

Question: With `CCOC(=O)CN1CCC2(CC1)CC(=O)c1ccc(OC)cc1O2` as the compound, how does the cytotoxicity at 10 µM read?
Answer: 6.2%

Question: For `Cc1cc(C)nc(N2CCC(CNC(=O)c3ccccn3)CC2)n1`, which cytotoxicity at 10 µM is on record?
Answer: -18.9%

Question: With `CCc1ccc(S(=O)(=O)NCCC(O)c2ccoc2)s1` (configuration not stated) as the compound, how does the cytotoxicity at 10 µM read?
Answer: -10.9%

Question: Which cytotoxicity at 10 µM does the source give for `O=C(NCCSC1CCCC1)c1cnccn1` here?
Answer: -0.95%

Question: Which cytotoxicity at 10 µM does the source give for `Cc1nc(CN(Cc2cccs2)C2CCS(=O)(=O)C2)oc1C` (configuration not stated) here?
Answer: -6.46%

Question: With `CNC(=O)CN1CC[C@H]2CN(C(=O)c3ccc(C)nc3)C[C@H]2C1` as the compound, how does the cytotoxicity at 10 µM read?
Answer: 1.61%

Question: For `O=C(Cc1ccsc1)N1C[C@@H]2CN(Cc3ccoc3)CCO[C@@H]2C1`, which cytotoxicity at 10 µM is on record?
Answer: -1.73%

Question: With `CC(C)c1nnc2n1CCN(C(=O)c1ccc(OCC3CC3)cc1)C2` as the compound, how does the cytotoxicity at 10 µM read?
Answer: -6.14%

Question: Which cytotoxicity at 10 µM does the source give for `CN(C)c1ncc(NC(=O)N2CCC(CN3CCCC3)C2)cn1` (configuration not stated) here?
Answer: 3.88%

Question: Which cytotoxicity at 10 µM does the source give for `CCOC1COC2(CCN(Cc3ccc(C)c(C)c3)CC2)C1` (configuration not stated) here?
Answer: -11.2%

Question: With `Cc1cc2c(=O)n3c(nc2s1)CCN(Cc1[nH]cnc1C)CC3` as the compound, how does the cytotoxicity at 10 µM read?
Answer: -9.9%

Question: With `CC(C)=CCn1ncc(N2CCOCC2)cc1=O` as the compound, how does the cytotoxicity at 10 µM read?
Answer: -9.96%

Question: For `CNC(=O)c1sc2ccccc2c1C1CCN(c2cc(C)nc(C)n2)C1` (configuration not stated), which cytotoxicity at 10 µM is on record?
Answer: 10.8%

Question: For `O=C1COc2ccc(S(=O)(=O)NCc3ccccc3)c3c2N1CCC3`, which cytotoxicity at 10 µM is on record?
Answer: -7.48%

Question: For `CCNC(=O)NC(=O)C(C)N(C)CCOc1ccccc1C` (configuration not stated), which cytotoxicity at 10 µM is on record?
Answer: 3.45%

Question: Which cytotoxicity at 10 µM does the source give for `CCOC(=O)CCNC(=O)c1nc(OCC)ccc1Cl` here?
Answer: -7.6%

Question: Which cytotoxicity at 10 µM does the source give for `CCOc1cc(C)nc(N2CCN(C(=O)c3ccc[nH]3)CC2)n1` here?
Answer: -4%

Question: Which cytotoxicity at 10 µM does the source give for `O=C(c1ccn(-c2ccccc2Cl)n1)N1CCSCC1` here?
Answer: 15.6%

Question: With `c1cnc(C2CCCN2c2cnccn2)cn1` (configuration not stated) as the compound, how does the cytotoxicity at 10 µM read?
Answer: -22.6%

Question: With `Cc1nc(-c2cccc(N3CCC(N[C@@H]4CCOC4)CC3)c2)cs1` as the compound, how does the cytotoxicity at 10 µM read?
Answer: -8.16%

Question: With `CCc1noc(C2CCCCN2C(=O)c2nnc3ccccc3n2)n1` (configuration not stated) as the compound, how does the cytotoxicity at 10 µM read?
Answer: 0.795%
